ChEMBL document CHEMBL1139079, “Synthesis and HIV-1 integrase inhibitory activity of spiroundecane(ene) derivatives” (Bioorg Med Chem Lett, 2007)
pIC50: −log10 of the molar value. The source made the active and inactive calls. The rule behind the calls is not given here.

Legend:
[1] = Cytotoxicity against MT2 cells; type: cell-based; conditions: human
[2] = molecular target: Human immunodeficiency virus type 1 integrase (Human immunodeficiency virus 1) (UniProt Q7ZJM1); experiment: (§1) Inhibition of recombinant HIV1 integrase 3'-end processing activity
Sequence of Human immunodeficiency virus type 1 integrase (Human immunodeficiency virus 1) (Q7ZJM1 as listed by the source): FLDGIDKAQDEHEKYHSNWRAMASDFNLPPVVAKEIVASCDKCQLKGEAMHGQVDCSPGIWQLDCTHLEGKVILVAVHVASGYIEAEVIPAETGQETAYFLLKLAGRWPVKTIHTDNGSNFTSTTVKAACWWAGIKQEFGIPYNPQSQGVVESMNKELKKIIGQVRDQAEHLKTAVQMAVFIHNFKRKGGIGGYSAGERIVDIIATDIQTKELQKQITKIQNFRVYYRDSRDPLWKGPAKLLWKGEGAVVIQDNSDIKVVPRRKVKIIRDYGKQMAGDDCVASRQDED
Summary of the method: (§2)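 Recombinant HIV-1 integrase with a 21 bp duplex substrate, 5'-[32P]-labelled. 3'-processing read as release of the terminal dinucleotide; strand transfer read as DNA products longer than the starting substrate. Products resolved by PAGE. IC50 given as mean and standard deviation of at least three independent experiments.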

[3] = molecular target: T1, Human immunodeficiency virus type 1 integrase (Human immunodeficiency virus 1, UniProt Q7ZJM1); experiment: (§3) Inhibition of recombinant HIV1 integrase strand transfer activity; summary of the method: as §2
T1 sequence (Q7ZJM1 whole entry): as the sequence (Q7ZJM1 as listed by the source) above

[4] = molecular target: T1, Human immunodeficiency virus type 1 integrase; experiment: as §1; summary of the method: as §2
[5] = molecular target: Human immunodeficiency virus type 1 integrase (Human immunodeficiency virus 1) (UniProt Q7ZJM1); experiment: as §3; summary of the method: as §2
[6] = molecular target: T1, Human immunodeficiency virus type 1 integrase; experiment: Inhibition of recombinant HIV1 integrase mediated-disintegration activity
Summary of the method: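 Reverse of strand transfer, run with recombinant HIV-1 integrase on a Y-oligomer substrate carrying a 5'-[32P] label. Cleavage of the 34-mer strand releases a radiolabelled 19-bp oligonucleotide, which was detected by PAGE after reactions over a range of drug concentrations. IC50 derived from the gel analysis.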

| Structure (SMILES) | Activity [2] | pIC50 [3] | pIC50 [4] | Activity [5] | pIC50 [6] | CC50 [1] [µM] |
| --- | --- | --- | --- | --- | --- | --- |
| CCOC(=O)C1=C(O)CCC2(C(=O)OC(C)(C)OC2=O)[C@H]1c1ccccc1OC | inactive | 3.55 |  |  |  | > 111 |
| CC1(C)OC(=O)C2(C(=O)O1)[C@@H](c1ccco1)CC(=O)C[C@H]2c1ccccc1 |  | 3.88 | 3.85 |  |  | > 111 |
| COc1ccc([C@@H]2CC(=O)C[C@H](c3ccco3)C23C(=O)OC(C)(C)OC3=O)cc1 |  | 4.44 | 3.88 |  |  | > 111 |
| CC1(C)OC(=O)C2(C(=O)O1)[C@@H](c1ccco1)CC(=O)C[C@H]2c1ccccc1Cl | inactive |  |  | inactive |  | > 111 |
| CC1(C)OC(=O)C2(C(=O)O1)[C@@H](c1ccco1)CC(=O)C[C@H]2c1ccco1 |  | 4.75 | 4.48 |  | 4.09 | > 111 |
| COc1ccc([C@@H]2CC(=O)C[C@H](c3ccco3)C23C(=O)OC(C)(C)OC3=O)cc1OC |  | 4.04 | 3.95 |  |  | > 111 |
| CC1(C)OC(=O)C2(C(=O)O1)[C@@H](c1ccco1)CC(=O)C[C@H]2c1ccc(F)cc1 | inactive |  |  | inactive |  | > 111 |

Second part, led by results:

| Activity [2] | pIC50 [3] | pIC50 [4] | Activity [5] | pIC50 [6] | Structure (SMILES) | CC50 [1] [µM] |
| --- | --- | --- | --- | --- | --- | --- |
|  | 4.35 | 4.35 |  |  | COc1cccc([C@@H]2CC(=O)C[C@H](c3ccco3)C23C(=O)OC(C)(C)OC3=O)c1OC | > 111 |
| inactive |  |  | inactive |  | COc1ccc([C@@H]2CC(=O)C[C@H](c3ccco3)C23C(=O)OC(C)(C)OC3=O)c(C)c1 | > 111 |
|  | 4.01 | 3.85 |  |  | COc1ccc([C@H]2CC(=O)CCC23C(=O)OC(C)(C)OC3=O)cc1 | > 111 |
|  | 4.36 | 4.17 |  | 3.67 | CCOC(=O)C1=C(O)CCC2(C(=O)OC(C)(C)OC2=O)[C@H]1c1ccco1 | > 111 |
| inactive |  |  | inactive |  | COc1ccc([C@@H]2CC(=O)C[C@H](c3ccco3)C23C(=O)OC(C)(C)OC3=O)cc1O | > 111 |
| inactive |  |  | inactive |  | COc1ccc([C@@H]2CC(=O)C[C@H](c3ccccc3OC)C23C(=O)OC(C)(C)OC3=O)cc1O | > 111 |
|  | 5.02 | 4.95 |  | 4.72 | CC1(C)OC(=O)C2(C(=O)O1)[C@@H](c1ccco1)CC(=O)C[C@H]2c1c[nH]c2ccccc12 | > 111 |
| inactive |  |  | inactive |  | CC1(C)OC(=O)C2(C(=O)O1)[C@@H](c1ccco1)CC(=O)C[C@H]2c1ccc(Br)cc1 | > 111 |
